Experimental findings from ChEMBL document CHEMBL1144528, “Synthesis of 8-thiabicyclo[3.2.1]octanes and their binding affinity for the dopamine and serotonin transporters” (Bioorg Med Chem, 2007) are described below.

Structures are written as SMILES.

Test [1] addresses Transporter (Macaca mulatta, UniProt Q7JHP9). Description: Displacement of [3H]WIN-35428 from DAT in rhesus monkey caudate-putamen. The format is tissue-based. Summed up: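 Rhesus or cynomolgus caudate-putamen membranes (4 mg original wet weight/mL) in 50 mM Tris·HCl pH 7.4, 100 mM NaCl. Incubated 2 h at 0-4 °C with 0.3 nM [3H]WIN35,428 and a range of drug concentrations. Filtered on 0.1% BSA-soaked glass fibre filters and scintillation counted. Nonspecific binding defined with 30 μM (-)-cocaine. IC50 is the mean of ≥2 experiments in different brains, each in triplicate.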

Test [2] concerns the target Sodium-dependent serotonin transporter (Macaca mulatta, UniProt Q9MYX0). The test can be described thus: Displacement of [3H]citalopram from SERT in rhesus monkey caudate-putamen. The format is tissue-based. Put shortly:
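Caudate-putamen membranes from rhesus or cynomolgus monkey (4 mg original wet weight/mL) in 50 mM Tris·HCl pH 7.4 with 100 mM NaCl. Incubated with 1 nM [3H]citalopram and a range of test drug concentrations for 2 h at 0-4 °C. Filtered over glass fibre filters pre-soaked in 0.1% polyethyleneimine, then scintillation counted. IC50 is the mean of ≥2 independent experiments in different brains, each in triplicate.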

The species entered for test [3] is Macaca mulatta. Description: Selectivity for rhesus monkey DAT over rhesus monkey SERT. Put shortly:
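Ratio of SERT IC50 ([3H]citalopram binding) to DAT IC50 ([3H]WIN35,428 binding), both measured in monkey caudate-putamen membranes.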

Chain of Transporter (Q7JHP9 whole entry): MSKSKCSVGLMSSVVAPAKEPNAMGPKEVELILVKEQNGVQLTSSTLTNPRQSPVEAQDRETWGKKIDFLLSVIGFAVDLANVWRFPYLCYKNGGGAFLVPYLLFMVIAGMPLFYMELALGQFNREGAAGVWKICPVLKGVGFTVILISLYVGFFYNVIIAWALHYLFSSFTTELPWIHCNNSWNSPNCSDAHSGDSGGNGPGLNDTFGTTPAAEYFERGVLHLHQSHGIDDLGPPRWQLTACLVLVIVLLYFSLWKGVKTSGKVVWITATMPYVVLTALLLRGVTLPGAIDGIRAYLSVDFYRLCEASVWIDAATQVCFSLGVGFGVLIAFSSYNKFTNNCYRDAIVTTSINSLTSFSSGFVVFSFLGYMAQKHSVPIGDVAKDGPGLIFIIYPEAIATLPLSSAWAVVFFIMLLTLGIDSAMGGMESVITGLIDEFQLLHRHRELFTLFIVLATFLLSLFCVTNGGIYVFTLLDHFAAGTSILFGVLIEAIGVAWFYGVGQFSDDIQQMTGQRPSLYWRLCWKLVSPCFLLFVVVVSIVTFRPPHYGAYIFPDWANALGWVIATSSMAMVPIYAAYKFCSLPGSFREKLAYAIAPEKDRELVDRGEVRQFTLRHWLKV
Chain of Sodium-dependent serotonin transporter (Q9MYX0 whole entry): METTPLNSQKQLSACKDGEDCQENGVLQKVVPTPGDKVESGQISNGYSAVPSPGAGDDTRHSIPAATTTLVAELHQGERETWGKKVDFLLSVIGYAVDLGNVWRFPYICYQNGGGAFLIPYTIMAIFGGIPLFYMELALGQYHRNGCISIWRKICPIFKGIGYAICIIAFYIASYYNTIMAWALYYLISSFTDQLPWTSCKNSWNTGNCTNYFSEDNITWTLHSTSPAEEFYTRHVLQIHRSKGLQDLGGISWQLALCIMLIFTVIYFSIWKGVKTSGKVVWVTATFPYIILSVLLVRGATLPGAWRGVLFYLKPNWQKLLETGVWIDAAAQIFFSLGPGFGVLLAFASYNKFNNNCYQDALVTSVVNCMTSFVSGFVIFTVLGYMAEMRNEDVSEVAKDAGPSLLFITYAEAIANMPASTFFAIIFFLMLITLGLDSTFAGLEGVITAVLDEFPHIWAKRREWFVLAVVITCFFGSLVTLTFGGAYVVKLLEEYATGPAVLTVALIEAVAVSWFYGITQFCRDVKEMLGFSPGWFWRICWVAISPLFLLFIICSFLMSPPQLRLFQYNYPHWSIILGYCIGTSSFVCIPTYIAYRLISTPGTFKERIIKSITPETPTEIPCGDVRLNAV

As to `COC(=O)C1=C(c2ccc(Cl)c(Cl)c2)CC2CC[C@@H]1N2C`, the IC50 in test [1] stood at 490 nM; in test [2] it was 1900 nM. The Ratio IC50 in test [3] is 4.
As for `COC(=O)[C@@H]1C2CCC(C[C@H]1c1ccc(Cl)c(Cl)c1)O2` (stereo partly drawn), the half-inhibitory concentration (IC50) amounted to 3.1 nM in test [1] and 64.5 nM in test [2]. In addition, in test [3], the Ratio IC50 is 21.
As to `COC(=O)[C@@H]1C2CCC(C[C@@H]1c1ccc(Cl)c(Cl)c1)[S+]2[O-]` (stereo partly drawn), the concentration for half-maximal inhibition (IC50) in test [1] came out at 5.3 nM; in test [2] it was 120 nM. The Ratio IC50 in test [3] amounted to 23.
For `COC(=O)[C@@H]1[C@H]2[C@H](O)CC(C[C@H]1c1ccc(Cl)c(Cl)c1)N2C` the same measures were 0.76 nM, 1220 nM and 1610.
`COC(=O)C1=C(c2ccc(Cl)cc2)CC2CCC1S2` (stereo not drawn): the IC50 in test [1] is 13 nM; in test [2] it was over 10000 nM. In addition, the Ratio IC50 in test [3] was over 770.
For `COC(=O)[C@@H]1[C@H]2CCC(C[C@H]1c1ccc(Cl)c(Cl)c1)O2` the same measures were 2.3 nM, 31 nM and 13.
Turning to `COC(=O)[C@@H]1[C@@H]2CCC(C[C@@H]1c1ccc(Cl)c(Cl)c1)O2`, the IC50 in test [1] was determined as 47 nM; in test [2] it was 58 nM. Also, the Ratio IC50 in test [3] was 1.2.
In the case of `COC(=O)C1=C(c2ccc(Cl)c(Cl)c2)CC2CC[C@H]1O2`, the IC50 in test [1] is 4.6 nM; in test [2], 2120 nM. The Ratio IC50 in test [3] stood at 460.
For the compound `COC(=O)[C@@H]1C2CCC(C[C@@H]1c1ccccc1)S2` (stereo partly drawn), the results for the IC50 in test [1] and in test [2] were 117 nM and over 3000 nM, respectively. In addition, the Ratio IC50 in test [3] is over 29.
In the case of `COC(=O)[C@@H]1C2CCC(C[C@@H]1c1ccc(Cl)c(F)c1)S2` (stereo partly drawn), the half-maximal inhibitory concentration (IC50) stood at 6 nM in test [1] and 17 nM in test [2]. For the same compound, in test [3], the Ratio IC50 is 3.
For `COC(=O)C1=C(c2ccccc2)CC2CCC1S2` (stereo not drawn), the results for the IC50 in test [1] and in test [2] were 910 nM and over 10000 nM, respectively. The Ratio IC50 in test [3] is over 11.
Taken in the same sequence, the figures for `COC(=O)C1=C(c2ccc(Cl)c(Cl)c2)CC2CC[C@H]1N2C` were 1.2 nM, 867 nM and 723.
For the compound `COC(=O)[C@@H]1C2CCC(C[C@H]1c1ccc(Br)cc1)S2` (stereo partly drawn), the IC50 came to 6 nM in test [1] and 342 nM in test [2]. Besides, the Ratio IC50 in test [3] worked out at 57.
For `COC(=O)C1=C(c2ccc(F)c(F)c2)CC2CCC1S2` (stereo not drawn), the IC50 in test [1] is 75 nM; in test [2], over 10000 nM. The Ratio IC50 in test [3] was over 133.
Consider `COC(=O)[C@@H]1C2CCC(C[C@@H]1c1ccc(F)c(F)c1)S2` (stereo partly drawn), for which the IC50 in test [1] was 32 nM; in test [2], 235 nM. Further, in test [3], the Ratio IC50 was determined as 7.
Taken in the same sequence, the figures for `COC(=O)[C@@H]1C2CCC(C[C@H]1c1ccc(F)c(Cl)c1)[S+]2[O-]` (stereo partly drawn) were 23 nM, over 31000 nM and over 1350.
Turning to `COC(=O)[C@@H]1C2CCC(C[C@H]1c1ccc(F)c(F)c1)[S+]2[O-]` (stereo partly drawn), the IC50 was 89 nM in test [1] and over 69000 nM in test [2]. The Ratio IC50 in test [3] was over 775.
Turning to `COC(=O)[C@@H]1C2CCC(C[C@@H]1c1ccc3ccccc3c1)S2` (stereo partly drawn), the figures for the IC50 in test [1] and in test [2] were 16 nM and 13 nM, respectively. Moreover, the Ratio IC50 in test [3] came out at 0.8.
With `COC(=O)[C@@H]1C2CCC(C[C@@H]1c1ccc(I)cc1)S2` (stereo partly drawn), the IC50 worked out at 14 nM in test [1] and 10 nM in test [2]. For the same compound, the Ratio IC50 in test [3] is 0.7.
`COC(=O)[C@@H]1C2CCC(C[C@H]1c1ccc(F)cc1)S2` (stereo partly drawn): the half-inhibitory concentration (IC50) in test [1] is 59 nM; in test [2], over 11000 nM. Moreover, in test [3], the Ratio IC50 is over 186.
`COC(=O)[C@@H]1C2CCC(C[C@@H]1c1ccc(Cl)cc1)S2` (stereo partly drawn): the half-inhibitory concentration (IC50) in test [1] came out at 9.6 nM; in test [2], 33 nM. Further, the Ratio IC50 in test [3] came out at 3.4.
`COC(=O)[C@@H]1C2CCC(C[C@H]1c1ccc(Cl)cc1)S2` (stereo partly drawn): the figures for the IC50 in test [1] and in test [2] were 11 nM and 1000 nM, respectively. The Ratio IC50 in test [3] was over 91.
`COC(=O)[C@@H]1C2CCC(C[C@@H]1c1ccc(Cl)c(F)c1)[S+]2[O-]` (stereo partly drawn): the IC50 in test [1] was 14 nM; in test [2], over 4000 nM. Also, in test [3], the Ratio IC50 was over 286.
On to `COC(=O)C1=C(c2ccc(I)cc2)CC2CCC1S2` (stereo not drawn), for which the half-inhibitory concentration (IC50) in test [1] was 6.7 nM; in test [2] it was over 8000 nM. Moreover, the Ratio IC50 in test [3] was over 1300.
Taken in the same sequence, the figures for `COC(=O)[C@@H]1C2CCC(C[C@@H]1c1ccc(F)cc1)S2` (stereo partly drawn) were 38 nM, 494 nM and 13.
As for `COC(=O)C1=C(c2ccc(Cl)c(Cl)c2)CC2CC[C@@H]1O2`, the IC50 in test [1] came to 58 nM; in test [2] it was 46700 nM. The Ratio IC50 in test [3] turned out to be 805.
With `COC(=O)[C@@H]1C2CCC(C[C@H]1c1ccc(Cl)c(Cl)c1)S2` (stereo partly drawn), the IC50 is 6.9 nM in test [1] and 99 nM in test [2]. In test [3], the Ratio IC50 is 14.
Consider `COC(=O)C1=C(c2ccccc2)CC2CCC1[S+]2[O-]` (stereo not drawn), for which the 50% inhibitory concentration (IC50) is 6000 nM in test [1] and over 10000 nM in test [2]. Also, the Ratio IC50 in test [3] is over 1.6.
Turning to `COC(=O)C1=C(c2ccc(Cl)c(Cl)c2)CC2C[C@@H](O)[C@H]1N2C`, the IC50 in test [1] worked out at 7.4 nM; in test [2], 5370 nM.
Take `COC(=O)[C@@H]1C2CCC(C[C@H]1c1ccc(Br)cc1)[S+]2[O-]` (stereo partly drawn): the IC50 is 14 nM in test [1] and over 24000 nM in test [2]. For the same compound, the Ratio IC50 in test [3] was over 1710.
For `COC(=O)[C@@H]1C2CCC(C[C@H]1c1ccc(Cl)c(F)c1)[S+]2[O-]` (stereo partly drawn), the IC50 in test [1] was 17 nM; in test [2], over 14000 nM. In addition, in test [3], the Ratio IC50 was over 824.
In the case of `COC(=O)[C@H]1[C@@H](c2ccc(Cl)c(Cl)c2)CC2CC[C@H]1S2`, the figures for the half-maximal inhibitory concentration (IC50) in test [1] and in test [2] were 2 nM and 3 nM, respectively. Further, the Ratio IC50 in test [3] was 1.5.
For `COC(=O)C1=C(c2ccc(Cl)c(Cl)c2)CC2CCC1S2` (stereo not drawn) the same measures were 4.5 nM, over 3000 nM and over 800.
With `COC(=O)[C@@H]1C2CCC(C[C@H]1c1ccc(Cl)c(F)c1)S2` (stereo partly drawn), the concentration for half-maximal inhibition (IC50) in test [1] was found to be 7 nM; in test [2], 702 nM. Also, the Ratio IC50 in test [3] amounted to 100.
In the case of `COC(=O)[C@@H]1C2CCC(C[C@H]1c1ccc3ccccc3c1)S2` (stereo partly drawn), the results for the IC50 in test [1] and in test [2] were 8 nM and 36 nM, respectively. Further, the Ratio IC50 in test [3] came out at 4.5.
Turning to `COC(=O)[C@@H]1C2CCC(C[C@H]1c1ccc(I)cc1)S2` (stereo partly drawn), the figures for the concentration for half-maximal inhibition (IC50) in test [1] and in test [2] were 9 nM and 70 nM, respectively. The Ratio IC50 in test [3] was 8.
Taken in the same sequence, the figures for `COC(=O)[C@@H]1[C@H]2CCC(C[C@H]1c1ccc(Cl)c(Cl)c1)N2C` were 0.4 nM, 27 nM and 68.
Regarding `COC(=O)[C@@H]1C2CCC(C[C@@H]1c1ccc(Br)cc1)S2` (stereo partly drawn), the results for the 50% inhibitory concentration (IC50) in test [1] and in test [2] were 6 nM and 14 nM, respectively. Moreover, the Ratio IC50 in test [3] worked out at 2.3.
Consider `COC(=O)[C@@H]1C2CCC(C[C@@H]1c1ccc(F)c(Cl)c1)S2` (stereo partly drawn), for which the concentration for half-maximal inhibition (IC50) in test [1] was determined as 6.7 nM; in test [2] it was 370 nM. The Ratio IC50 in test [3] is 55.
On to `COC(=O)C1=C(c2ccc(Cl)c(Cl)c2)CC2C[C@@H](O)[C@@H]1N2C`, for which the half-inhibitory concentration (IC50) in test [1] was found to be 265 nM; in test [2] it was 1590 nM.
